Experimental findings from ChEMBL document CHEMBL1137880, “Synthesis and GABA receptor potency of 3-thiomethyl-4-(hetero)aryl-5-amino-1-phenylpyrazoles” (Bioorg Med Chem Lett, 2004) are described below.

A value given as a limit tells only on which side of the number the result lay.

The target in experiment [1] is GABA-A receptor; anion channel (Mus musculus) (UniProt Q8BHJ7+P26048+Q8QZW7+P50571+Q9R0Y8+P22723+A2AMW3+P62812+Q9JLF1+P26049+P22933+Q9D6F4+P63080+P27681+P16305). Briefly: Ratio of binding affinity for mouse brain Gamma-aminobutyric acid receptor and housefly Gamma-aminobutyric acid receptor.
The nature of experiment [2]: In vivo percent mortality of housefly at 100 mM was determined using contact assay. The format is ADME, organism-based. The following applies: Musca domestica, topical.
A short description of experiment [3]: In vivo percent mortality of cyclodiene resistant allele-homozygous CO fleas at 100 mM was determined using contact assay. The format is ADME, organism-based. The following applies: Pulicinae. The gist of the method: (§1)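 Cat fleas were exposed by contact at 100 mM. The strains were chosen as genetic variants for the cyclodiene resistance allele, to compare insecticidal activity across them. The read-out was percent mortality.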

A short description of experiment [4]: In vivo percent mortality of cyclodiene resistant mixed homozygous and heterozygous NC fleas at 100 mM was determined using contact assay. In kind it is ADME, organism-based. The following applies: Pulicinae. The gist of the method:
as §1

Experiment [5] has as its system GABA-A receptor; anion channel. Briefly: In vitro insecticidal activity as inhibition of [3H]EBOB binding to Gamma-aminobutyric acid GABA-A receptor of housefly neuronal membranes; IA denotes inactive. Further details: species or system Musca domestica; call rule not given here.
The subject of experiment [6] is GABA-A receptor; anion channel. Briefly: In vitro insecticidal activity as inhibition of [3H]EBOB binding to Gamma-aminobutyric acid GABA-A receptor of housefly neuronal membranes; NI denotes negative inhibition. Also on record: species or system Musca domestica.

For the molecule `CSc1nn(-c2c(Cl)cc(C(F)(F)F)cc2Cl)c(N)c1-c1ccc(C#N)cc1`, the Selectivity in experiment [1] came to 666.
Take `CSc1nn(-c2c(Cl)cc(C(F)(F)F)cc2Cl)c(N)c1I`: the Selectivity in experiment [1] was determined as 43.
For `CSc1nn(-c2c(Cl)cc(C(F)(F)F)cc2Cl)c(N)c1-c1ccccc1C`, the mortality at 100000 µM in experiment [2] is 9.6%; in experiment [3], 60.8%; in experiment [4], 0%. Further, the Selectivity in experiment [1] came out at 400.
In the case of `CSc1nn(-c2c(Cl)cc(C(F)(F)F)cc2Cl)c(N)c1-c1cccc(C(F)(F)F)c1`, in experiment [1], the Selectivity stood at 5.
As to `CSc1nn(-c2c(Cl)cc(C(F)(F)F)cc2Cl)c(N)c1-c1cccnc1`, the IC50 entry in experiment [5] was “Not Active”.
In the case of `COc1ccc(-c2c(SC)nn(-c3c(Cl)cc(C(F)(F)F)cc3Cl)c2N)c(OC)c1`, the Selectivity in experiment [1] came to 49.
In the case of `CCOC(=O)c1c(SC)nn(-c2c(Cl)cc(C(F)(F)F)cc2Cl)c1N`, the Selectivity in experiment [1] turned out to be 400.
Regarding `CSc1nn(-c2c(Cl)cc(C(F)(F)F)cc2Cl)c(N)c1-c1ccsc1`, the IC50 result in experiment [5] is on record as “Not Active”.
In the case of `CSc1nn(-c2c(Cl)cc(C(F)(F)F)cc2Cl)c(N)c1-c1cncnc1`, in experiment [6], the IC50 result was “Not Active”.
Turning to `COc1cccc(-c2c(SC)nn(-c3c(Cl)cc(C(F)(F)F)cc3Cl)c2N)c1`, in experiment [1], the Selectivity is 346.
For `CSc1nn(-c2c(Cl)cc(C(F)(F)F)cc2Cl)c(N)c1-c1cnccn1`, the values for the mortality at 100000 µM in experiment [2], in experiment [3] and in experiment [4] were 0%, 77.4% and 89.9%, respectively. In addition, the Selectivity in experiment [1] amounted to 45.
Take `CSc1nn(-c2c(Cl)cc(C(F)(F)F)cc2Cl)c(N)c1Br`: the Selectivity in experiment [1] is 2500.
For `CSc1nn(-c2c(Cl)cc(C(F)(F)F)cc2Cl)c(N)c1-c1ccccc1F`, the IC50 result in experiment [5] is reported as “Not Active”.
Consider `CSc1nn(-c2c(Cl)cc(C(F)(F)F)cc2Cl)c(N)c1-c1cccs1`, for which the Selectivity in experiment [1] turned out to be 44.
In the case of `CSc1nn(-c2c(Cl)cc(C(F)(F)F)cc2Cl)c(N)c1-c1cc(C)cs1`, the IC50 entry in experiment [5] was “Not Active”.
For `CSc1cc(N)n(-c2c(Cl)cc(C(F)(F)F)cc2Cl)n1`, the mortality at 100000 µM in experiment [2] was 42.4%; in experiment [3], 4.4%; in experiment [4], 0%. Also, in experiment [1], the Selectivity was 250.
With `CSc1nn(-c2c(Cl)cc(C(F)(F)F)cc2Cl)c(N)c1-c1cccc(C(C)C)c1`, the IC50 entry in experiment [5] is “Not Active”.
On to `CSc1nn(-c2c(Cl)cc(C(F)(F)F)cc2Cl)c(N)c1C#N`, for which the Selectivity in experiment [1] came to 500.
With `CSc1nn(-c2c(Cl)cc(C(F)(F)F)cc2Cl)c(N)c1-c1ccc(C(C)C)cc1`, the IC50 result in experiment [5] was “Not Active”.
The same measure, in the same setting: as for `CSc1nn(-c2c(Cl)cc(C(F)(F)F)cc2Cl)c(N)c1-c1cccc(C(C)(C)C)c1`, the entry is “Not Active”.
With `CSc1nn(-c2c(Cl)cc(C(F)(F)F)cc2Cl)c(N)c1-c1cccc(Cl)c1`, in experiment [1], the Selectivity stood at 31.
Consider `COc1cc(-c2c(SC)nn(-c3c(Cl)cc(C(F)(F)F)cc3Cl)c2N)cc(OC)c1OC`, for which the IC50 entry in experiment [5] was “Not Active”.
For the molecule `C#Cc1c(SC)nn(-c2c(Cl)cc(C(F)(F)F)cc2Cl)c1N`, the mortality at 100000 µM was determined as 80.1% in experiment [2], 2.2% in experiment [3] and 0% in experiment [4]. Besides, the Selectivity in experiment [1] was more than 10000.
On to `CSc1nn(-c2c(Cl)cc(C(F)(F)F)cc2Cl)c(N)c1-c1ccc(Cl)s1`, for which the Selectivity in experiment [1] stood at 434.
Regarding `CSc1nn(-c2c(Cl)cc(C(F)(F)F)cc2Cl)c(N)c1-c1ccc(C(C)=O)s1`, in experiment [1], the Selectivity stood at 25.
As for `CSc1nn(-c2c(Cl)cc(C(F)(F)F)cc2Cl)c(N)c1-c1cc(C(F)(F)F)cc(C(F)(F)F)c1`, the Selectivity in experiment [1] stood at 12.
As to `CSc1ccc(-c2c(SC)nn(-c3c(Cl)cc(C(F)(F)F)cc3Cl)c2N)cc1`, the Selectivity in experiment [1] turned out to be 230.
For the molecule `CSc1nn(-c2c(Cl)cc(C(F)(F)F)cc2Cl)c(N)c1-c1nc(C)no1`, the results for the mortality at 100000 µM in experiment [2], in experiment [3] and in experiment [4] were 95.4%, 0% and 0%, respectively. In experiment [1], the Selectivity worked out at 9.
For the molecule `CSc1nn(-c2c(Cl)cc(C(F)(F)F)cc2Cl)c(N)c1-c1ccc(C)s1`, the IC50 entry in experiment [5] is “Not Active”.
Consider `CSc1nn(-c2c(Cl)cc(C(F)(F)F)cc2Cl)c(N)c1-c1ccc(Cl)cc1`, for which, in experiment [5], the IC50 result is “Not Active”.
On to `COc1ccc(-c2c(SC)nn(-c3c(Cl)cc(C(F)(F)F)cc3Cl)c2N)cc1`, for which, in experiment [1], the Selectivity was found to be 180.
The same measure, in the same setting: the figure for `CSc1nn(-c2c(Cl)cc(C(F)(F)F)cc2Cl)c(N)c1C(=O)O` is 45.
Regarding `CSc1nn(-c2c(Cl)cc(C(F)(F)F)cc2Cl)c(N)c1-c1ccncc1`, the IC50 entry in experiment [5] is “Not Active”.
Turning to `CSc1nn(-c2c(Cl)cc(C(F)(F)F)cc2Cl)c(N)c1-c1ccc(F)c(Cl)c1`, the Selectivity in experiment [1] turned out to be 4.
Consider `CSc1nn(-c2c(Cl)cc(C(F)(F)F)cc2Cl)c(N)c1-c1ccccc1C(F)(F)F`, for which the mortality at 100000 µM came to 3.9% in experiment [2], 58.7% in experiment [3] and 0% in experiment [4]. Also, in experiment [1], the Selectivity came to 6000.
In the case of `CSc1nn(-c2c(Cl)cc(C(F)(F)F)cc2Cl)c(N)c1-c1ccc2c(c1)OCO2`, the mortality at 100000 µM stood at 27.6% in experiment [2], 1.4% in experiment [3] and 0% in experiment [4]. Further, the Selectivity in experiment [1] was 64.
For the molecule `CSc1nn(-c2c(Cl)cc(C(F)(F)F)cc2Cl)c(N)c1-c1ccccc1`, the Selectivity in experiment [1] was 4.
In the case of `CSc1nn(-c2c(Cl)cc(C(F)(F)F)cc2Cl)c(N)c1-c1ccccn1`, in experiment [5], the IC50 result is “Not Active”.
Same read-out and setting: the entry for `CSc1nn(-c2c(Cl)cc(C(F)(F)F)cc2Cl)c(N)c1-c1ccc(Br)cc1` is “Not Active”.
Regarding `CSc1nn(-c2c(Cl)cc(C(F)(F)F)cc2Cl)c(N)c1Cl`, the values for the mortality at 100000 µM in experiment [2], in experiment [3] and in experiment [4] were 92.8%, 32.3% and 3.3%, respectively. Moreover, the Selectivity in experiment [1] was determined as 210.
As for `CSc1ccccc1-c1c(SC)nn(-c2c(Cl)cc(C(F)(F)F)cc2Cl)c1N`, in experiment [5], the IC50 result was “Not Active”.
Consider `CSc1nn(-c2c(Cl)cc(C(F)(F)F)cc2Cl)c(N)c1-c1ccc(C)cc1`, for which the Selectivity in experiment [1] amounted to 66.
`COc1ccc(-c2c(SC)nn(-c3c(Cl)cc(C(F)(F)F)cc3Cl)c2N)cc1OC`: the Selectivity in experiment [1] is 2000.
Same read-out and setting: as for `CSc1nn(-c2c(Cl)cc(C(F)(F)F)cc2Cl)c(N)c1-c1ccc(F)cc1`, the figure is 20.

One may read the mortality as the percentage killed.
